Tn6 DDE FP: inhibitors of Tn6 peptide binding to fibrin DD(E), primary screen, biochemical, fluorescence polarization, human fibrin, Tn6 probe; 370,000 tested, 0.21% active; Fibrin DD(E) TRITC-Tn6 fluorescence polarization displacement; inhibition, % at 8.3 µM; Fibrinogen beta chain (Homo sapiens), P02675;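 active means inhibition above a per-campaign cutoff: mean of compounds within control limits plus 3 SD, cut at about 15% in these data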
Target sequence (P02675 whole entry, looked up): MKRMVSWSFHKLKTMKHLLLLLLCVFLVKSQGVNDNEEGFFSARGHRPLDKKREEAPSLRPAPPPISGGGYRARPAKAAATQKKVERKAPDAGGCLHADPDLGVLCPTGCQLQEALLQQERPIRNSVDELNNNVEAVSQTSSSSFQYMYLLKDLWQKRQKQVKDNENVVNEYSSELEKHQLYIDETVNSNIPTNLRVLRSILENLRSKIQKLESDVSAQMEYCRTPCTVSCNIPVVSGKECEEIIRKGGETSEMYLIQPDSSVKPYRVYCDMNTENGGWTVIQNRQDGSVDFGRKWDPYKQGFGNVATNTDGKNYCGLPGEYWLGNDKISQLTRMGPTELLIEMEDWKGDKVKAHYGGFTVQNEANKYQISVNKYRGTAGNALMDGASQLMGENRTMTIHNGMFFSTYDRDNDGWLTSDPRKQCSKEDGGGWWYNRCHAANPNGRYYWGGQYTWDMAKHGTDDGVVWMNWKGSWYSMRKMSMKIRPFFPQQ
SKN-1 inh: suppressors of acrylamide-induced Pgst-4::GFP reporter in worms, primary screen, SKN-1 inhibitor project, whole organism, uHTS, GFP/RFP fluorescence ratio, strain VP596; C. elegans VP596 Pgst-4::GFP/RFP ratio, 24 h; inhibition, % at 21.8 µM; 360,000 tested, 0.49% active;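 active means interference check ratio from 0.5 to 1.5 plus GFP to RFP signal ratio inhibition reaching or exceeding a fixed threshold, cut at about 30% in these data, passing the limit was not always enough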
Tn7 DDE FP: inhibitors of Tn7 peptide binding to fibrin DD(E), primary screen, biochemical, fluorescence polarization, human fibrin, Tn7 probe; Fibrinogen beta chain (Homo sapiens), P02675; FP displacement of FITC-Tn7 peptide from fibrin DD(E); 0% = median of compound wells per plate; inhibition, % at 8.3 µM; 370,000 tested, 0.13% active;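 active means inhibition above the mean of compounds falling within the control limits plus 3 SD of them, cut at about 14% in these data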
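Measure: % inhibition scaled between sample-field median and high-control FP; Test system: human fibrin DD(E); Quantity: 2 µM final DD(E) protein; Doses: one dose, 8.3 µM nominal; Schedule: compound with protein 10 min, then 3 h after probe, room temperature; Detection: fluorescence polarization; Medium: Tris buffer with calcium and detergent, pH 7.8.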
MT1-MMP act inh: blockers of MT1-MMP proenzyme processing, primary screen, HT1080 RFP-PRO-GFP cells, GFP/RFP fluorescence; GFP/RFP ratio fluorescence, overnight; percent of plate control window, DMSO zero; GFP/RFP ratio change, % at 20 µM; 360,000 tested, 0.061% active;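 active means GFP/RFP ratio change of at least 30% with cell ATP level not reduced by more than half and red fluorescence within 50% of control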
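Assay system: HT1080 RFP-PRO-GFP cells | Dosing: 20 µM single dose, 1% DMSO | Incubation: Cells overnight before dosing, compound overnight, 37 °C, 5% CO2 | Evaluation: GFP/RFP fluorescence ratio | Control set: DMSO-only wells and HT1080 RFP-L50D-GFP cell wells as references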
A number is an active result. An excerpt weighted towards active compounds, which were near 0.84% of everything screened.

`COc1ccc(OC)c(N)c1` gave Tn6 DDE FP inactive, SKN-1 inh inactive, Tn7 DDE FP inactive and MT1-MMP act inh 37.
COc1cccc(CNC(=O)[C@@H]2CCCN2C(=O)[C@@H]2CCCN2)c1 was read as Tn6 DDE FP inactive, SKN-1 inh inactive, Tn7 DDE FP inactive and MT1-MMP act inh inactive.
Screening CC(C)N(C(=O)[C@H]1C[C@H](CC(=O)NCCC2=CCCCC2)C(=O)N2CCc3c([nH]c4ccc(Cl)cc34)[C@]12C)C(C)C returned Tn6 DDE FP inactive, SKN-1 inh inactive, Tn7 DDE FP inactive and MT1-MMP act inh inactive.
Screening Cc1ccc(-c2csc(NC(=O)c3ccno3)n2)cc1 returned Tn6 DDE FP inactive, SKN-1 inh 37, Tn7 DDE FP inactive and MT1-MMP act inh inactive.
For C[C@@H]1CCN(C2CC2)S(=O)(=O)c2ccc(N3CCC[C@@H]3CO)cc2O1 the results were Tn6 DDE FP inactive and Tn7 DDE FP inactive.
`CCCC/C=C1/[C@@H](CC)N(Cc2ccc(OC)cc2OC)C2=N[C@@H](c3ccccc3)CC(=O)N21` gave Tn6 DDE FP inactive and Tn7 DDE FP inactive.
Screening CC(/C=N/Nc1ncc(C)c(=O)[nH]1)=C\c1ccccc1 returned Tn6 DDE FP inactive, SKN-1 inh 41, Tn7 DDE FP inactive and MT1-MMP act inh inactive.
Screening CCCc1nc2cc(C)c(Br)c(C)n2c1Cc1ccsc1 returned Tn6 DDE FP inactive, SKN-1 inh inactive, Tn7 DDE FP inactive and MT1-MMP act inh inactive.
COc1ccccc1CNC(=O)c1cccc(S(=O)(=O)N2CCN(c3ccc(F)cc3)CC2)c1 was read as Tn6 DDE FP inactive, SKN-1 inh inactive, Tn7 DDE FP inactive and MT1-MMP act inh inactive.
For O=C(NCc1n[nH]c(=S)n1-c1ccc(F)cc1)c1ccc(S(=O)(=O)N2CCOCC2)cc1 the results were Tn6 DDE FP inactive, SKN-1 inh 38, Tn7 DDE FP inactive and MT1-MMP act inh inactive.
Screening CC(/C=N/N1CCN(c2ccccc2)CC1)=C\c1ccccc1 returned SKN-1 inh inactive and MT1-MMP act inh inactive.
For Cc1nnc(SCCn2c(Br)nc3c2c(=O)n(C)c(=O)n3C)s1 the results were Tn6 DDE FP inactive, SKN-1 inh inactive, Tn7 DDE FP inactive and MT1-MMP act inh inactive.
Screening CC1=Nc2ccc(C)cc2/C1=C/c1c(N)n2nc(CC(=O)N3CCOCC3)sc2nc1=O returned Tn6 DDE FP inactive, SKN-1 inh 38, Tn7 DDE FP inactive and MT1-MMP act inh inactive.
CCOC(=O)Nc1nc(-c2ccc(F)cc2F)cs1 was read as Tn6 DDE FP inactive, SKN-1 inh 56, Tn7 DDE FP inactive and MT1-MMP act inh inactive.
C[C@@]12C(=O)N(Cc3ccc(-c4ccccc4)cc3)CC(=O)N1[C@H](/C=C/c1ccccc1)[C@@H]1C(=O)N(c3ccccc3)C(=O)[C@@H]12 was read as Tn6 DDE FP inactive, SKN-1 inh 39, Tn7 DDE FP inactive and MT1-MMP act inh inactive.
For Clc1ccc(C#Cc2cccnc2)cc1 the results were Tn6 DDE FP inactive, SKN-1 inh 74.7, Tn7 DDE FP inactive and MT1-MMP act inh inactive.
For O=C(Nc1ccc(C2CC2(Cl)Cl)cc1)c1ccccc1Br (stereo not given) the results were Tn6 DDE FP inactive, SKN-1 inh 47, Tn7 DDE FP inactive and MT1-MMP act inh inactive.
For O=C(COC(=O)CCN1C(=O)C2CC=CCC2C1=O)Nc1ccc([N+](=O)[O-])cc1 (stereo not given) the results were Tn6 DDE FP inactive, SKN-1 inh inactive, Tn7 DDE FP inactive and MT1-MMP act inh inactive.
For COc1ccc(/C(C)=N/NC(=O)CNC(=O)/C=C\c2ccccc2OC)c(OC)c1 the results were Tn6 DDE FP inactive, SKN-1 inh 37, Tn7 DDE FP inactive and MT1-MMP act inh inactive.
For Cn1c(N/N=C/c2ccccc2)nc2sc3c(c2c1=O)CCC3 the results were Tn6 DDE FP inactive, SKN-1 inh 48.2, Tn7 DDE FP inactive and MT1-MMP act inh inactive.
O=S1(=O)c2ccc(N3CCSCC3)cc2Oc2ccccc2CN1Cc1cn(Cc2ccc(Cl)cc2)nn1 was read as Tn6 DDE FP inactive and Tn7 DDE FP inactive.
`COc1ccc(C)cc1N` gave Tn6 DDE FP inactive and Tn7 DDE FP inactive.
`CC1(O)C(=O)C2(C)C=CC1C1C(=O)N(c3ccccc3)C(=O)C12` (stereo not given) gave Tn6 DDE FP inactive and Tn7 DDE FP inactive.
Screening Cc1cccc(N=C2NC(=O)/C(=C/c3cccn3C)S2)c1C returned Tn6 DDE FP inactive, SKN-1 inh 40.7, Tn7 DDE FP inactive and MT1-MMP act inh inactive.
For O=C(NCC1CC1)c1ccc(-c2cn[nH]c2)c2ccoc12 the results were Tn6 DDE FP inactive, SKN-1 inh 35, Tn7 DDE FP inactive and MT1-MMP act inh inactive.
For CCC1OC2(C)OC(=N)C1(C#N)C(C#N)(C#N)C2c1ccccc1 (stereo not given) the results were Tn6 DDE FP inactive, SKN-1 inh 46.8, Tn7 DDE FP inactive and MT1-MMP act inh inactive.
`CCN(CC)S(=O)(=O)c1ccc2c(c1)nc(SC(C)C(N)=O)n2-c1ccc(OC)cc1` (stereo not given) gave Tn6 DDE FP inactive, SKN-1 inh 29, Tn7 DDE FP inactive and MT1-MMP act inh inactive.
For O=C(NCCCC1CCCC1)C1CCC(=O)N(Cc2cccc(F)c2)C1 (stereo not given) the results were Tn6 DDE FP inactive, SKN-1 inh inactive, Tn7 DDE FP inactive and MT1-MMP act inh inactive.
Screening COC(=O)Cn1c2ccc(OC)cc2c2nc(C)sc21 returned Tn6 DDE FP inactive, SKN-1 inh inactive, Tn7 DDE FP inactive and MT1-MMP act inh inactive.
For Cc1nc2ccc(NC(=O)c3ccc(F)cc3F)cc2c(=O)[nH]1 the results were Tn6 DDE FP inactive and Tn7 DDE FP inactive.
For C/C(=N\N=c1/sc2ccccc2n1C)c1ccccn1 the results were Tn6 DDE FP inactive, SKN-1 inh 36, Tn7 DDE FP inactive and MT1-MMP act inh inactive.
Screening CC(C)C[C@@H](CO)N1CCN(Cc2cccc(C#N)c2)CCC1=O returned Tn6 DDE FP inactive, SKN-1 inh inactive, Tn7 DDE FP inactive and MT1-MMP act inh inactive.
`Nc1sc2c(c1C(=O)NCCc1ccccc1)CCCC2` gave Tn6 DDE FP 28, SKN-1 inh inactive, Tn7 DDE FP inactive and MT1-MMP act inh inactive.
`Cc1ccc(-c2ccc(/C=N\NC(=O)C3C(=O)NCC3c3ccccc3)o2)cc1Cl` (stereo not given) gave Tn6 DDE FP inactive, SKN-1 inh inactive, Tn7 DDE FP inactive and MT1-MMP act inh inactive.
For CC1(C)Oc2ccc(C(=O)NC3CCCC3)cc2NC1=O the results were Tn6 DDE FP inactive and Tn7 DDE FP inactive.
`CCC(C)C(=O)Nn1c(C2CC2)nc2cc(OC)c(OC)cc2c1=O` (stereo not given) gave Tn6 DDE FP inactive, SKN-1 inh inactive, Tn7 DDE FP inactive and MT1-MMP act inh inactive.
